In ChEMBL document CHEMBL1157417, “Synthetic and pharmacological studies on new simplified analogues of the potent actin-targeting Jaspamide” (Bioorg Med Chem, 2008) one finds Activity and IC50 data, which are given here for eight compounds.

Molecules are shown by their SMILES. Calls of active or inactive are those of the source. The rule behind the calls is not given here.

What all share (format): functional, cell-based
For experiment [1], the system named is A498. Nature of the experiment: Effect on morphology in human A498 cells assessed as cell aberration at 100 umol after 16 hrs by microfilament immunofluorescence assay. The essentials:
(§1)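 A-498 cells grown to near-confluency on glass coverslips, then exposed 16 h. Cytochalasin B served as the microfilament-depolymerising positive control. Microfilaments stained with monoclonal anti-actin and microtubules with monoclonal anti-β-tubulin, both visualised with fluorescein-conjugated anti-mouse IgG. Scored for binucleation and other cellular aberration.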

Experiment [2] relates to A498. Nature of the experiment: Cytotoxicity against human A498 cells after 48 hrs by SRB binding assay. The following applies: A498, 48 h. Put shortly:
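A498 kidney adenocarcinoma cells kept in R-MEM with 10% FBS and 50 µg/mL gentamycin, 37 °C, 5% CO2. Seeded at about 15% confluency and left 24 h to attach. Treated in triplicate with varying concentrations for 48 h. Survival read by sulforhodamine B binding as a percentage of control cultures.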
Background: Sulforhodamine B stains cellular protein and so reports cell mass.

In experiment [3] the test system is A498. Description: Effect on morphology in human A498 cells assessed as appearance of binucleated cells after 16 hrs by microfilament immunofluorescence assay. The essentials:
as §1

With `CC1/C=C/CCCOC(=O)C[C@H](c2ccccc2)NC(=O)[C@@H](Cc2c[nH]c3ccccc23)NC(=O)[C@H](C)NC(=O)C1` (stereo not given in full), in the experiment on A498 [1], the outcome was inactive. The IC50 (as a rule, the concentration that gives 50% inhibition) with A498 [2] was 25 µM.

As for `C=C1[C@@H](C)[C@H]2[C@H](Cc3ccccc3)NC(=O)[C@]23OC(=O)/C=C/[C@H](O)CCC[C@@H](C)C/C=C/[C@H]3[C@@H]1O`, the result in the experiment on A498 [3] was Active.

Turning to `C[C@@H]1NC(=O)CCCCCCCNC(=O)C[C@H](c2ccccc2)NC(=O)[C@@H](Cc2c[nH]c3ccccc23)NC1=O`, in the experiment on A498 [1], the outcome was inactive.

In the case of `C[C@@H]1NC(=O)CC/C=C/CCCOC(=O)CCNC(=O)[C@@H](Cc2c[nH]c3ccccc23)NC1=O`, the result in the experiment with A498 [1] was inactive.

`C[C@@H]1NC(=O)CCNC(=O)CCCNC(=O)CCNC(=O)[C@@H](Cc2c[nH]c3ccccc23)NC1=O`: the outcome in the experiment with A498 [1] was inactive.

Take `COc1ccc([C@H]2CC(=O)NCCCC(=O)NCCC(=O)N[C@@H](C)C(=O)N[C@H](Cc3c[nH]c4ccccc34)C(=O)N2)cc1`: in the experiment with A498 [1], the outcome was inactive.

On to `C[C@@H]1NC(=O)CCNC(=O)CCCNC(=O)C[C@H](c2ccccc2)NC(=O)[C@@H](Cc2c[nH]c3ccccc23)NC1=O`, for which the outcome with A498 [1] was inactive.

With `C[C@@H]1NC(=O)CC/C=C/CCCOC(=O)C[C@H](c2ccccc2)NC(=O)[C@@H](Cc2c[nH]c3ccccc23)NC1=O`, the outcome in the experiment with A498 [1] was inactive. Also, in the experiment with A498 [2], the IC50 amounted to 25 µM.
